Screen size: about 330,000 compounds; about 220 (0.067%) were called active.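 Rule for the calls: active = response, share of CD8 T cells binding vesicles, and their 90th percentile fluorescence all below set limits (cut at about 80% in these data, passing the limit was not always enough); inactive = the rest, inconclusive results apart.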 The full list was thinned out, with actives kept by preference.

Data on 52 molecules can be found in PubChem BioAssay AID2052 (NMMLSC, 2009).

The test can be described thus: modulators of CD8 T cell-vesicle binding, primary screen, mouse 2C CD8+ T cells, flow cytometry (AID 2052).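 For double positive events: binding gate set so that unloaded-vesicle control wells show 10% double positive cells.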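 For response (vesicle binding): values below 100% mean blocked vesicle binding to the CD8+ T cells.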 Particulars: 2C CD8+ T cell-vesicle binding, at 7 µM, stronger effect = lower value; double positive events: measured here: CD8+ vesicle-bound cell fraction. In outline: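 Assay system: 2C TCR transgenic mouse naive CD8+ T cells, MACS-purified | Read-out: CD8+ gate FL2 mean fluorescence as % of same-row positive control | Signal: High-throughput flow cytometry with anti-B7-1 and anti-CD8 staining | Timing: Binding step 1.5 h, 37 °C, antibody labelling 20 min, ice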
As for `Brc1c(CSc2nncc3ccccc23)nc2ccccn12`, the double positive events is 26.2% and the response (vesicle binding) is 103% (inactive).

Take `NS(=O)(=O)c1cc(Cl)c(Cl)c(S(N)(=O)=O)c1`: the double positive events was 42.1% and the response (vesicle binding) is 570% (inactive).

In the case of `Cc1sc2ncnc(N3CCC(C(=O)NNC(=O)c4ccc(F)cc4)CC3)c2c1C`, the double positive events turned out to be 64.9% and the response (vesicle binding) was 227% (inactive).

For the molecule `CN(c1ccccc1)S(=O)(=O)c1cccc(NC(=O)Cc2ccc(Cl)cc2)c1`, the double positive events was determined as 40.2% and the response (vesicle binding) is 419% (inactive).

For the molecule `Cc1nn(Cc2ccc(C(=O)N3N=C(C(F)F)CC3(O)C(F)F)cc2)c(C)c1[N+](=O)[O-]` (centres undefined), the double positive events worked out at 36.3% and the response (vesicle binding) is 446% (inactive).

As to `O=C(COC(=O)c1ccc(NS(=O)(=O)c2cccs2)cc1O)Nc1ccc(F)cc1`, the double positive events turned out to be 18.7% and the response (vesicle binding) was 74.7% (inactive).

Regarding `CCOC(=O)c1ccccc1NC(=S)N1CCC(C(N)=O)CC1`, the double positive events was found to be 33.7% and the response (vesicle binding) was 285% (inactive).

In the case of `Cc1ccc(C(=O)NC2CCCC(C)C2C)cc1S(=O)(=O)N1CCCCC1` (centres undefined), the double positive events was found to be 56.1% and the response (vesicle binding) was 659% (inactive).

`CS(=O)(=O)c1ccc(C(=O)NNC(=O)c2cccs2)cc1`: the double positive events amounted to 52.2% and the response (vesicle binding) was 322% (inactive).

As for `CCCc1c(C(=O)Nc2ccc(F)cc2)cnn1-c1ccccc1`, the double positive events turned out to be 19.3% and the response (vesicle binding) was 479% (inactive).

With `CCn1c2c(c3ccc(OC)cc31)CCCC2=O`, the double positive events came out at 43.3% and the response (vesicle binding) was 241% (inactive).

On to `CN(CC(=O)NCCc1ccc(S(N)(=O)=O)cc1)CC(=O)Nc1ccc(Cl)cc1`, for which the double positive events turned out to be 39.4% and the response (vesicle binding) was 1090% (inactive).

As to `O=C(NCc1ccc2c(c1)OCO2)c1cc(F)c(F)cc1Cl`, the double positive events stood at 11.4% and the response (vesicle binding) is 338% (inactive).

Turning to `CS(=O)(=O)N(CC(=O)Nc1ccc(F)cc1F)c1cccc([N+](=O)[O-])c1`, the double positive events turned out to be 31.4% and the response (vesicle binding) was 763% (inactive).

As for `COCCn1nnnc1C(c1cc2ccc(OC)cc2[nH]c1=O)N1CCc2ccccc2C1` (centres undefined), the double positive events was determined as 16.7% and the response (vesicle binding) is 0% (active).

Turning to `CCOc1ccc2[nH]c(=O)c(C(c3nnnn3CCOC)N3CCOCC3)cc2c1` (centres undefined), the double positive events is 11.4% and the response (vesicle binding) was 261% (inactive).

`CC(C)OP(=O)(OC(C)C)C(Nc1ccccc1)c1cccc([N+](=O)[O-])c1` (centres undefined): the double positive events came to 20.7% and the response (vesicle binding) was 684% (inactive).

With `CCOc1ccc2[nH]c(=O)c(CN(Cc3nnnn3CCc3ccccc3)CC3CCCO3)cc2c1` (centres undefined), the double positive events was 50.9% and the response (vesicle binding) is 238% (inactive).

Turning to `O=C(Nc1ccc(CSc2ccccc2)cc1)c1ccc(CN2CCOCC2)cc1`, the double positive events is 48.3% and the response (vesicle binding) is 264% (inactive).

For the molecule `CN(CCc1cnn(C)c1)Cc1cn(C)nc1-c1ccccc1F`, the double positive events is 31.2% and the response (vesicle binding) is 291% (inactive).

Take `CCCN=C1NC(=O)C(CC(=O)NCCc2ccc(OC)c(OC)c2)S1` (centres undefined): the double positive events was determined as 39.4% and the response (vesicle binding) was 112% (inactive).

On to `O=C1CC(Sc2ncn[nH]2)C(=O)N1c1ccccc1` (centres undefined), for which the double positive events came out at 46.5% and the response (vesicle binding) was 391% (inactive).

Regarding `CCNC(=O)Nc1ccc(S(=O)(=O)Nc2cnc(C)nc2C)cc1`, the double positive events is 18.1% and the response (vesicle binding) is 230% (inactive).

On to `COCc1cc(C)n(CC(=O)NCC2CCCO2)c(=O)c1C#N` (centres undefined), for which the double positive events is 19.7% and the response (vesicle binding) is 237% (inactive).

Take `O=C(Nc1ccc(N2CCCCC2)cc1)c1cc(S(=O)(=O)N2CCOCC2)ccc1F`: the double positive events worked out at 40.6% and the response (vesicle binding) is 316% (inactive).

As to `O=C(CC1Oc2ccccc2NC1=O)NCCCN1CCN(Cc2ccccc2)CC1` (centres undefined), the double positive events is 40.4% and the response (vesicle binding) is 363% (inactive).

On to `O=C(CCc1nnc2ccc(NCc3ccco3)nn12)Nc1cc(F)ccc1F`, for which the double positive events amounted to 36.4% and the response (vesicle binding) is 186% (inactive).

On to `CC(=O)c1ccc(N2CCN(CC(=O)Nc3ccccc3N3CCOCC3)CC2)cc1`, for which the double positive events turned out to be 42.5% and the response (vesicle binding) was 203% (inactive).

`Cc1cccc(C(=O)N2CCCC(Nc3ccc(C(C)C)cc3)C2)n1` (centres undefined): the double positive events amounted to 11.9% and the response (vesicle binding) was 567% (inactive).

On to `Cc1ccc(-c2csc(NC(=O)C3=COCCO3)n2)cc1C`, for which the double positive events came out at 20.8% and the response (vesicle binding) is 138% (inactive).

`COc1ccc([N+](=O)[O-])cc1NC(=O)c1ccc(N(Cc2ccccc2C)S(C)(=O)=O)cc1`: the double positive events is 0.1% and the response (vesicle binding) was 6.1% (active).

Take `CSc1sc(C(=O)NNC(=O)c2ccc(Cl)cc2)c2c1C=CCC2`: the double positive events was determined as 57.7% and the response (vesicle binding) was 168% (inactive).

Consider `COc1ccc(N2CC(C)Cn3c2nc2c3c(=O)n(Cc3ccccc3F)c(=O)n2C)c(OC)c1` (centres undefined), for which the double positive events stood at 27.6% and the response (vesicle binding) is 423% (inactive).

Take `O=C(CN1CCN(C2CCCCC2)CC1)Nc1ccccc1N1CCCCC1`: the double positive events came to 6.3% and the response (vesicle binding) is 0% (active).

For `CCCCCCCC(=O)OC(CN1CCCCCC1)CN1CCCC1=O` (centres undefined), the double positive events is 16.5% and the response (vesicle binding) was 372% (inactive).

As for `Cc1c(Cl)cccc1NC(=S)NCC(O)c1ccccc1` (centres undefined), the double positive events is 56.7% and the response (vesicle binding) is 132% (inactive).

On to `O=C(NCc1ccc2c(c1)OCO2)c1cc2c(s1)CS(=O)(=O)C2`, for which the double positive events is 37.5% and the response (vesicle binding) was 576% (inactive).

Take `Cc1c(Br)c([N+](=O)[O-])nn1CC(=O)N1CCN(Cc2ccccc2)CC1`: the double positive events worked out at 63% and the response (vesicle binding) was 210% (inactive).

Consider `CC1(C)CC(CNCCC(c2ccc(F)cc2)c2ccco2)CCO1` (centres undefined), for which the double positive events was determined as 39.3% and the response (vesicle binding) is 172% (inactive).

Turning to `CCc1cc(CNC(=O)CC2C(=O)NCCN2Cc2ccccc2C(F)(F)F)on1` (centres undefined), the double positive events turned out to be 21.1% and the response (vesicle binding) is 297% (inactive).

On to `O=C(NC1CCCC1)C(c1c(F)cccc1Cl)N(C(=O)c1csnn1)C1CC1` (centres undefined), for which the double positive events came out at 17.4% and the response (vesicle binding) was 421% (inactive).

As for `Cc1c(NC(=S)NC(=O)CCc2ccccc2)c(=O)n(-c2ccccc2)n1C`, the double positive events was determined as 1.1% and the response (vesicle binding) is 17.6% (active).

With `O=S(=O)(Nc1ccc(Cl)cn1)c1cnc(Cl)c(Br)c1`, the double positive events was found to be 15.2% and the response (vesicle binding) was 0% (inactive).

For the molecule `O=C(c1ccccc1)c1ccc2nc(N3CCCCC3)c3nncn3c2c1`, the double positive events amounted to 4.3% and the response (vesicle binding) is 87.7% (inactive).

Take `CCCCOc1ccc(NC(=O)CSCC(=O)OCC)cc1`: the double positive events stood at 29.6% and the response (vesicle binding) is 186% (inactive).

On to `CCc1ccc(CNC(=O)C2CCN(c3nnc(C)c4c(C)n(-c5ccc(C)cc5)nc34)CC2)cc1`, for which the double positive events was 10.5% and the response (vesicle binding) was 623% (inactive).

Regarding `O=C(CSc1nc2ccccc2c(=O)n1-c1ccccc1F)N1CCOCC1`, the double positive events was found to be 37.3% and the response (vesicle binding) is 244% (inactive).

For the molecule `CC1(C)C2CC=C(/C=N/NC(=O)C3CC3)C1C2` (centres undefined), the double positive events amounted to 55.1% and the response (vesicle binding) was 548% (inactive).

On to `COP1(=O)C[C@@H](O)[C@@H](O)[C@@H](COCc2ccccc2)O1` (some centres undefined), for which the double positive events was 21.9% and the response (vesicle binding) was 504% (inactive).

Regarding `Cc1cc(Cl)ccc1C(=O)C1CCCN(C(=O)CCN2CCCO2)C1` (centres undefined), the double positive events was 23.8% and the response (vesicle binding) was 257% (inactive).

For `CCOC(CNC(=O)C1CCN(S(=O)(=O)c2ccc3nc4c(c(C(=O)O)c3c2)CC(C)CC4)CC1)OCC` (centres undefined), the double positive events turned out to be 3.9% and the response (vesicle binding) is 171% (inactive).

Consider `Cc1cc(C)n2nc(C(=O)OCC(=O)N(C)CC(=O)Nc3ccc(F)cc3)nc2n1`, for which the double positive events turned out to be 43% and the response (vesicle binding) is 342% (inactive).
